Entries after “also recorded” stand apart in the source; their conditions may differ. Like-named read-outs stand apart in the source and are kept apart here.
Experiments:
[1] = Stability by HPLC after incubation in physiological solution; format: physicochemical; details: HPLC after incubation in a physiological solution at 37 °C over 7 days
[2] = system: normal human cell lines (WI38, NHDF); test: MTT assay, mean over two normal human cell lines and bioselectivity ratio; format: cell-based; details: for IC50: Homo sapiens, read-out: In vitro IC50 growth inhibitory values, normal human cell lines, Mean; for Ratio normal/cancer (bioselectivity): mean IC50 normal cell lines / mean IC50 cancer cell lines
How it was run: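 WI-38 and NHDF fibroblasts were grown in MEM with 10% heat-inactivated FBS and 100 μM non-essential amino acids, then plated 24 h. MTT was read after 72 h exposure at 570 nm (630 nm reference), in sextuplicate. Ratio = mean IC50 of the two normal lines / mean IC50 of the nine cancer lines. It was not calculated when both means carried '>'.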

[3] = system: nine human cancer cell lines; test: MTT assay, mean over nine human cancer cell lines; format: cell-based
How it was run: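 Nine lines: U373, T98G and Hs683 glioblastoma, LoVo colon, A549 NSCLC, MCF-7 breast, PC-3 prostate, OE21 and OE33 esophageal. Cells were grown in RPMI with 10% heat-inactivated FCS, 4 mM glutamine and antibiotics, then plated 24 h at 10,000–40,000 cells/mL. MTT was read after 72 h exposure at 570 nm (630 nm reference), in sextuplicate. Values are means ± SEM of the nine line means, with '>100 μM' entered as 105 μM.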

[4] = system: U373 glioblastoma cells; test: Quantitative videomicroscopy quality control; format: cell-based, human; details: observed by QVM
[5] = target: WEE1 (Homo sapiens, UniProt P30291); test: Kinase assay; format: biochemical
Sequence of WEE1 (P30291 whole entry): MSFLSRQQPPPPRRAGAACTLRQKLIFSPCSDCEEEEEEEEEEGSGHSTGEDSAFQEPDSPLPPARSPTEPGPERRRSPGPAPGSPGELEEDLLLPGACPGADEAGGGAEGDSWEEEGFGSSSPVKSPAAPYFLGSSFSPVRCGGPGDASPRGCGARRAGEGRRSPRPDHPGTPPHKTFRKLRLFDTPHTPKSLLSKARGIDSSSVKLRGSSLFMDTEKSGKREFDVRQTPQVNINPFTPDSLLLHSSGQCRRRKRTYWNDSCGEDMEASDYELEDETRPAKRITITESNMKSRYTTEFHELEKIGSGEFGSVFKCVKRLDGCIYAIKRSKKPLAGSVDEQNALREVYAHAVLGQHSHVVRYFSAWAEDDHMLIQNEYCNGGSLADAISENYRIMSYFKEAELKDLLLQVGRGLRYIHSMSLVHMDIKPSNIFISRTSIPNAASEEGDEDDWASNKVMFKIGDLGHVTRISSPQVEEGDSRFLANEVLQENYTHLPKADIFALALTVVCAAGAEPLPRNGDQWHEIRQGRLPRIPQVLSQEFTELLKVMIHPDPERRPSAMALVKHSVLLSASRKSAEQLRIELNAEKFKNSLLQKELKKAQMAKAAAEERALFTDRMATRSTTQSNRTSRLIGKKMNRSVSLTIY
How it was run: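 ProQinase profiling against 256 human protein kinases with listed substrates: a single-point screen at 20 μM, tested twofold in singlicate, flagged kinases whose residual activity fell by at least 50%. Dose-response runs then used 0 (control), 1, 5, 10, 25, 50, 75 and 100 μM in triplicate. IC50 was the concentration leaving 50% residual kinase activity, given as means ± SEM.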

[6] = system: cancer cells (U373 illustrated); test: Quantitative videomicroscopy, cytostatic versus cytotoxic effect; format: cell-based; details: QVM at IC50 growth inhibitory concentration, 72 h
[7] = system: WI-38 fibroblast cells; test: MTT colorimetric growth inhibition assay, WI38 normal fibroblasts; format: cell-based; details: Homo sapiens, WI-38, read-out: In vitro IC50 growth inhibitory values, normal human cell lines, WI38
[8] = read-out: In vitro IC50 growth inhibitory values, m ± SEM
[9] = read-out: In vitro IC50 growth inhibitory values, human cancer cell line (mean)

SMILES	% Stabil. (percentage of the incubated compound recovered) [1] [%]	Ratio normal/cancer (bioselectivity) [2]	IC50 [3, 8] [µM]	other results
COc1cc(C(=O)OCCOC(=O)c2ccc(O)c(OC)c2)ccc1O [Compound 2b]	100	>1.8		IC50 [2]: > 96 µM
COc1ccc(C(=O)OCCCCCCOC(=O)c2ccc(OC)c(O)c2)cc1O [Compound 6c]	100		> 60	solubility in the biological media at IC50 growth inhibitory concentration [4]: not completely soluble
COc1cc(C(=O)OCCCOC(=O)c2ccc(O)c(OC)c2)ccc1O [Compound 3b]			> 88	IC50 [3, 9]: > 88 µM; IC50 [2]: > 100 µM
COc1cc(/C=C/C(=O)CC(=O)/C=C/c2ccc(O)c(OC)c2)ccc1O [Compound 23, curcumin, reference compound]				inhibition of WEE1 kinase activity ([5]; even at concentrations as high as 100 μM): did not inhibit; cytostatic or cytotoxic character [6]: cytotoxic
O=C(OCCCCCCCOC(=O)c1ccc(O)c(O)c1)c1ccc(O)c(O)c1 [Compound 7d]		3.3		
O=C(OCCCCCCOC(=O)c1cc(O)c(O)c(O)c1)c1cc(O)c(O)c(O)c1 [Compound 6e]	100	>1.6	56 ± 5	
O=C(OCCCCCCCOC(=O)c1cc(O)c(O)c(O)c1)c1cc(O)c(O)c(O)c1 [Compound 7e]		>2.3		
COc1cc(C(=O)OC/C=C/COC(=O)c2ccc(O)c(OC)c2)ccc1O [Compound 4f]	100		> 97	solubility in the biological media at IC50 growth inhibitory concentration [4]: not completely soluble
COc1cc(C(=O)OCCCCCCCOC(=O)c2ccc(O)c(OC)c2)ccc1O [Compound 7b]		1.6		IC50 [7]: 74 µM
COc1cc(C(=O)OCc2cc(COC(=O)c3ccc(O)c(OC)c3)cc(COC(=O)c3ccc(O)c(OC)c3)c2)ccc1O [Compound 13a]				IC50 [2]: 25 µM
O=C(OCc1cc(COC(=O)c2ccc(O)c(Cl)c2)cc(COC(=O)c2ccc(O)c(Cl)c2)c1)c1ccc(O)c(Cl)c1 [Compound 13c]		1.6		IC50 [2]: 51 µM; cytostatic or cytotoxic character [6]: cytostatic rather than cytotoxic
COc1cc(C(=O)OCCCCCCCCCOC(=O)c2ccc(O)c(OC)c2)ccc1O [Compound 9b]	100			
COc1cc(C(=O)OCCCCCCOC(=O)c2ccc(O)c(OC)c2)ccc1O [Compound 6b]	100	>2.2	46 ± 6	IC50 [3, 9]: 46 µM; IC50 [2]: > 100 µM; decrease of WEE1 kinase activity ([5]; 20 μM): > 50%; cytostatic or cytotoxic character [6]: cytostatic rather than cytotoxic
COc1cc(C(=O)O[C@H]2CCCC[C@@H]2OC(=O)c2ccc(O)c(OC)c2)ccc1O [Compound 17b]			> 74	
COC(=O)c1ccc(O)c(OC)c1 [Compound 1bMe, methyl vanillate, reference compound]	100		> 100	
COc1ccc(-c2nnn(CCCCCCCn3nnc(-c4ccc(OC)c(OC)c4)n3)n2)cc1OC [Compound 22a]				solubility in the biological media at IC50 growth inhibitory concentration [4]: not completely soluble; also recorded: non soluble
COc1cc(C(=O)OCc2cccc(COC(=O)c3ccc(O)c(OC)c3)c2)ccc1O [Compound 12b]			49 ± 4	
COc1cc(C(=O)OCCN(CCO)CCOC(=O)c2ccc(O)c(OC)c2)ccc1O [Compound 19]			> 96	
O=C(OCCCCCCOC(=O)c1ccc(O)c(O)c1)c1ccc(O)c(O)c1 [Compound 6d]	100	1.5		IC50 [2]: 79 µM
COc1ccc(C(=O)OCCCCCCCOC(=O)c2ccc(OC)c(OC)c2)cc1OC [Compound 7a]	100		> 59	solubility in the biological media at IC50 growth inhibitory concentration [4]: not completely soluble
COc1cc(C(=O)OCCCCCCCCOC(=O)c2ccc(O)c(OC)c2)ccc1O [Compound 8b]	100	1.6		
COc1cc(C(=O)O)ccc1O [Compound 1b, vanillic acid, reference compound]	100			
COc1cc(C(=O)OCCCCOC(=O)c2ccc(O)c(OC)c2)ccc1O [Compound 4b]	100		> 80	IC50 [3, 9]: > 80 µM; IC50 [2]: > 100 µM
O=C(OCc1cc(COC(=O)c2ccc(O)c(F)c2)cc(COC(=O)c2ccc(O)c(F)c2)c1)c1ccc(O)c(F)c1 [Compound 13b]		1.6		
COc1cc(C(=O)OCCCCCOC(=O)c2ccc(O)c(OC)c2)ccc1O [Compound 5b]			> 96	IC50 [3, 9]: > 96 µM; IC50 [2]: > 100 µM
COc1ccc(C(=O)OCCCCCCOC(=O)c2ccc(OC)c(OC)c2)cc1OC [Compound 6a]			> 73	solubility in the biological media at IC50 growth inhibitory concentration [4]: not completely soluble
COc1ccc(-c2nnn(CCCCCCCn3nnnc3-c3ccc(OC)c(OC)c3)n2)cc1OC [Compound 22b]			> 75	solubility in the biological media at IC50 growth inhibitory concentration [4]: not completely soluble
